ChEMBL document CHEMBL3414565, “Discovery of novel AHLs as potent antiproliferative agents” (Eur J Med Chem, 2015)

Legend:
Format in all cases: functional, cell-based
MGC-803 = experiment: Cytotoxicity against human MGC803 cells after 72 hrs by MTT assay; settings: MGC-803, 72 h
In short: (§1)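 Cells were grown in RPMI1640 and seeded at 5 × 10^3 cells/well, then left 24 h at 37 °C. Medium was replaced with fresh medium holding a range of compound concentrations, from 10 mM DMSO stocks with final DMSO at most 0.1%. Exposure lasted 72 h. MTT (5 mg/mL) was added for 4 h at 37 °C, formazan was dissolved in DMSO and A570 was read. IC50 came from dose-response curves as mean ± SD of three independent experiments.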

MCF7 = experiment: Cytotoxicity against human MCF7 cells after 72 hrs by MTT assay; settings: MCF7, 72 h; in short: as §1
[1] = Cytotoxicity against human EC9706 cells after 72 hrs by MTT assay; settings: EC9706, 72 h; in short: as §1
SMMC-7721 = experiment: Cytotoxicity against human SMMC7721 cells after 72 hrs by MTT assay; settings: SMMC-7721, 72 h; in short: as §1

| SMILES | IC50 (MGC-803) [µM] | IC50 (MCF7) [µM] | IC50 [1] [µM] | IC50 (SMMC-7721) [µM] |
| --- | --- | --- | --- | --- |
| O=C(CCl)Nc1ccc(C(=O)/C=C/C=C/c2ccccc2)cc1 | 5.97 | 4.59 | 10.7 | 36.7 |
| O=C(CSC(=S)N[C@H]1CCOC1=O)Nc1cccc([N+](=O)[O-])c1 | 58.9 | 5.46 | > 128 | > 128 |
| CCCCSC(=S)N[C@H]1CCOC1=O | > 128 | > 128 | > 128 | > 128 |
| CCCCCCCCSC(=S)N[C@H]1CCOC1=O | > 128 | > 128 | > 128 | 65 |
| COc1cccc(/C=C/C(=O)c2ccc(NC(=O)CCl)cc2)c1 | 2.91 | 3.02 | 5.97 | 10.3 |
| O=C(CCl)Nc1ccc(C(=O)/C=C/c2ccc(Cl)cc2)cc1 | 4.96 | 4.1 | 8.34 | 8.16 |
| CCCCCCCCCC(=O)CC(=O)N[C@H]1CCOC1=O | 102 | 37.3 | > 128 | > 128 |
| Cc1ccc(/C=C/C(=O)c2ccc(NC(=O)CCl)cc2)cc1 | 3.6 | 9.18 | 7.15 | 22.9 |
| Cc1cccc(NC(=O)CSC(=S)N[C@H]2CCOC2=O)c1C |  | > 128 | > 128 | 42.1 |
| CCCCCCCCCCCCSC(=S)N[C@H]1CCOC1=O |  | 61.1 | 58.3 | 50.3 |
| CCCCc1ccc(NC(=O)CSC(=S)N[C@H]2CCOC2=O)cc1 | 20.5 | 40.2 | 44.2 | 27.3 |
| O=C(CSC(=S)N[C@H]1CCOC1=O)Nc1ccc(C(=O)/C=C/c2ccc([N+](=O)[O-])cc2)cc1 | 29.4 | 2.67 | > 128 | > 128 |
| O=C(CCl)Nc1ccc(C(=O)/C=C/c2ccccc2)cc1 | 6.94 | 2.48 | 6.37 | 12.6 |
| CSC(=S)N[C@H]1CCOC1=O | > 128 | > 128 | > 128 | > 128 |
| O=C(CSC(=S)N[C@H]1CCOC1=O)Nc1ccc(Cl)cc1Cl | 48.5 | 29.2 | > 128 | > 128 |
| COc1cc(/C=C/C(=O)c2ccc(NC(=O)CCl)cc2)cc(OC)c1OC | 1.72 | 1.32 | 2.73 | 3 |
| O=C(CCl)Nc1ccc(C(=O)/C=C/c2ccccc2Cl)cc1 | 2.75 | 5.26 | 6.98 | 11.1 |
| O=C(CCl)Nc1ccc(C(=O)/C=C/c2ccc(Br)cc2)cc1 | 6.05 | 4.64 | 10.1 | 13.3 |
| O=C(CSC(=S)N[C@H]1CCOC1=O)Nc1ccccc1 | 39.7 | > 128 | > 128 | > 128 |
| CCSC(=S)N[C@H]1CCOC1=O | > 128 | > 128 | > 128 | > 128 |
| O=C(CSC(=S)N[C@H]1CCOC1=O)Nc1ccc(C(=O)/C=C/c2ccc(F)cc2)cc1 | 45.7 | 83.7 | 46.1 | > 128 |
| O=C(CSC(=S)N[C@H]1CCOC1=O)Nc1ccccc1Cl | 31.9 | 90.8 | > 128 | 49.9 |
| O=C(CCl)Nc1ccc(C(=O)/C=C/c2ccc(F)c(F)c2)cc1 | 3.19 | 2.29 | 4.63 | 5.96 |

| SMILES | IC50 (MGC-803) [µM] | IC50 (MCF7) [µM] | IC50 [1] [µM] | IC50 (SMMC-7721) [µM] |
| --- | --- | --- | --- | --- |
| CCCCCCSC(=S)N[C@H]1CCOC1=O | > 128 | > 128 | > 128 | > 128 |
| O=C(CSC(=S)N[C@H]1CCOC1=O)Nc1ccc(Cl)cc1 |  | 50.3 | > 128 | > 128 |
| O=C(CSC(=S)N[C@H]1CCOC1=O)Nc1cccc(C(F)(F)F)c1 | 17.9 | 3.13 | 79.7 | > 128 |
| O=C(CSC(=S)N[C@H]1CCOC1=O)Nc1ccc(O)cc1 | 80 | > 128 | > 128 | > 128 |
| CCOC(=O)c1ccc(NC(=O)CSC(=S)N[C@H]2CCOC2=O)cc1 | 21.7 | 60.2 | 112 | 64.9 |
| O=C(CSC(=S)N[C@H]1CCOC1=O)Nc1ccccc1F |  | 28.6 | > 128 | > 128 |
| CCCCCCCCCCCCCCSC(=S)N[C@H]1CCOC1=O |  | 30.5 | 66.2 | 56.8 |
| O=c1[nH]cc(F)c(=O)[nH]1 [FLUOROURACIL] | 10.7 | 12.2 | 15.7 | 20.4 |
| O=C(CSC(=S)N[C@H]1CCOC1=O)Nc1ccc(Br)cc1 |  | 66.5 | 67.4 | 28.3 |
| O=C(CSC(=S)N[C@H]1CCOC1=O)Nc1ccc(F)cc1 | 37.6 | 5.83 | 67.1 | > 128 |
| O=C(CSC(=S)N[C@H]1CCOC1=O)Nc1cccc(Cl)c1 | 21.8 | 46.6 | 107 | > 128 |
| O=C(CCl)Nc1ccc(C(=O)/C=C/c2cccc(Cl)c2)cc1 | 2.01 | 5.34 | 5.56 | 7.76 |
| Cc1cccc(NC(=O)CSC(=S)N[C@H]2CCOC2=O)c1 | 36.6 | 63.2 | > 128 | > 128 |
| COc1ccc(NC(=O)CSC(=S)N[C@H]2CCOC2=O)cc1 | 62.1 | > 128 | > 128 | > 128 |
| Cc1ccc(NC(=O)CSC(=S)N[C@H]2CCOC2=O)cc1 | 44.3 | 33.5 | 93.9 | 32.7 |
| CC(=O)c1ccc(NC(=O)CSC(=S)N[C@H]2CCOC2=O)cc1 | 99.4 | > 128 | > 128 | > 128 |
| O=C(CSC(=S)N[C@H]1CCOC1=O)Nc1ccc(C(=O)/C=C/c2ccc(Cl)cc2)cc1 | 6.9 | 20.2 | 38.9 | > 128 |
| O=C(CSC(=S)N[C@H]1CCOC1=O)Nc1ccc(C(=O)/C=C/c2cccc(Cl)c2)cc1 | 15.6 | 11.6 | 32.5 | 39.1 |
| O=C(CSC(=S)N[C@H]1CCOC1=O)Nc1ccc(C(=O)/C=C/c2ccc(Br)cc2)cc1 | 19.6 | 18.7 | 91.2 | 18 |
| O=C(CCl)Nc1ccc(C(=O)/C=C/c2ccc(F)cc2)cc1 | 4.68 | 5.47 | 8.6 | 15.1 |
| O=C(CCl)Nc1ccc(C(=O)/C=C/c2ccc([N+](=O)[O-])cc2)cc1 | 2.35 | 3.91 | 3.67 | 9.06 |
| O=C(CSC(=S)N[C@H]1CCOC1=O)Nc1ccc(C(=O)/C=C/c2ccccc2)cc1 | 24.8 | 44.3 | 44.9 | > 128 |
